Data reported in ChEMBL document CHEMBL3046450, “Pyrrole- and dihydropyrrole-fused neonicotinoids: design, synthesis, and insecticidal evaluation” (2013).
Values after ≈ are worked out from the molar mass of the structure shown.

Experiments:
Aphis craccivora [1] = assay: Insecticidal activity against Aphis craccivora (cowpea aphid) assessed as mortality at 500 mg/l; type: functional
Outline: (§1)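 Compounds dissolved in DMF, then diluted with water containing Triton X-100 (0.1 mg L−1) to test concentrations of 500.0, 250.0 and 125.0 mg L−1, plus others; mortality of cowpea aphids was scored.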

Aphis craccivora [2] = assay: Insecticidal activity against Aphis craccivora (cowpea aphid) assessed as mortality; type: functional; outline: as §1

| SMILES | Activity (Aphis craccivora [1]) [%] | LC50 (Aphis craccivora [2]) [mg/L] |
| --- | --- | --- |
| CCOc1c([N+](=O)[O-])c(N(CC)Cc2ccc(Cl)nc2)n(C)c1C | 84 |  |
| CCCOc1c([N+](=O)[O-])c(N(CC)Cc2ccc(Cl)nc2)n(C)c1C | 77 |  |
| CCCCOC1C([N+](=O)[O-])=C2N(Cc3ccc(Cl)nc3)CCN2C1(C)OCCCC (stereo unspecified) | 100 | 3.4 (≈ 7.75 µM) |
| CC1C(=O)C([N+](=O)[O-])=C2N(Cc3ccc(Cl)nc3)CCN21 (stereo unspecified) | 100 | 43.5 (≈ 141 µM) |
| CC12OCCOC1C([N+](=O)[O-])=C1N(Cc3ccc(Cl)nc3)CCN12 (stereo unspecified) | 100 | 10 (≈ 28.3 µM) |
| CC12OCCCOC1C([N+](=O)[O-])=C1N(Cc3ccc(Cl)nc3)CCN12 (stereo unspecified) | 100 | 11.1 (≈ 30.3 µM) |
| CC12OCCCCOC1C([N+](=O)[O-])=C1N(Cc3ccc(Cl)nc3)CCN12 (stereo unspecified) | 100 | 14.8 (≈ 38.9 µM) |
| COc1c([N+](=O)[O-])c2n(c1C)CCN2Cc1ccc(Cl)nc1 | 100 | 14.6 (≈ 45.2 µM) |
| CCOc1c([N+](=O)[O-])c2n(c1C)CCN2Cc1ccc(Cl)nc1 | 100 | 37.3 (≈ 111 µM) |
| CCCOc1c([N+](=O)[O-])c2n(c1C)CCN2Cc1ccc(Cl)nc1 | 100 | 24.5 (≈ 69.8 µM) |
| CCCCOc1c([N+](=O)[O-])c2n(c1C)CCN2Cc1ccc(Cl)nc1 | 100 | 39.5 (≈ 108 µM) |
| CCN(Cc1ccc(Cl)nc1)C1=C([N+](=O)[O-])C(OC)C(C)(O)N1C (stereo unspecified) | 21.6 |  |
| CCOC1C([N+](=O)[O-])=C(N(CC)Cc2ccc(Cl)nc2)N(C)C1(C)O (stereo unspecified) | 29.7 |  |
| CCCOC1C([N+](=O)[O-])=C(N(CC)Cc2ccc(Cl)nc2)N(C)C1(C)O (stereo unspecified) | 19 |  |
| CCN(Cc1ccc(Cl)nc1)C1=C([N+](=O)[O-])C(OC(C)C)C(C)(O)N1C (stereo unspecified) | 21.2 |  |
| CCCCOC1C([N+](=O)[O-])=C(N(CC)Cc2ccc(Cl)nc2)N(C)C1(C)O (stereo unspecified) | 16.4 |  |
| CCN(Cc1ccc(Cl)nc1)c1c([N+](=O)[O-])c(OC)c(C)n1C | 91 |  |
| CC1(O)C(O)C([N+](=O)[O-])=C2N(Cc3ccc(Cl)nc3)CCN21 (stereo unspecified) | 100 | 2 (≈ 6.12 µM) |
| COC1C([N+](=O)[O-])=C2N(Cc3ccc(Cl)nc3)CCN2C1(C)OC (stereo unspecified) | 100 | 0.7 (≈ 1.97 µM) |
| CCOC1C([N+](=O)[O-])=C2N(Cc3ccc(Cl)nc3)CCN2C1(C)OCC (stereo unspecified) | 100 | 0.6 (≈ 1.57 µM) |
| CCCOC1C([N+](=O)[O-])=C2N(Cc3ccc(Cl)nc3)CCN2C1(C)OCCC (stereo unspecified) | 100 | 0.8 (≈ 1.95 µM) |
| O=[N+]([O-])/N=C1\NCCN1Cc1ccc(Cl)nc1 [IMIDACLOPRID] | 100 | 8.9 (≈ 34.8 µM) |
